Assay results of several laboratories.
Compare with care: the assays were run in different laboratories.
Target: Macrophage-stimulating protein receptor (MST1R, Homo sapiens, UniProt Q04912)

| Compound | test | setting | remaining binding [%] |
| --- | --- | --- | --- |
| O=C(c1ccc(Nc2nccc(-c3cc4ccccc4s3)n2)cc1)N1CCC(N2CCCC2)CC1 | binding, competition with immobilised ligand | 1 µM | 88 |
| CN(CCCC(F)(F)F)c1nccc(-c2cnn3ncccc23)n1 | binding | 1 µM | 100 |
| O=C(Nc1cccnn1)N1CC(C/C=C/c2cncc(Oc3ccc(C(F)(F)F)cn3)n2)C1 | cell-free assay, competition with immobilised ligand | 1 µM | 100 |
| Nc1ncc2c(n1)-c1c([nH]c3ccc(C#CC4CC4)cc13)CCCC2 | binding, competition with immobilised ligand | 1 µM | 100 |
| CCN1CCN(Cc2ccc(C(=O)Nc3ccc(C)c(Oc4ccc5c(c4)CC(=O)N5)c3)cc2C(F)(F)F)CC1 | binding, competition with immobilised ligand | 1 µM | 88 |
| CNC(=O)[C@@H]1CC[C@@H](n2c(-c3ccc4cnccc4c3)nc3ccc(C(=O)NCc4cccc(C(N)=O)c4)cc32)C1 | binding, competition with immobilised ligand | 1 µM | 87 |
| C[C@H]1CCN(c2nccc(-c3cnn4ncccc34)n2)C1 | binding | 1 µM | 93 |
| C[C@@H](c1ccc(-n2cnc3c(N)ncnc32)cc1)N1CCc2nn(C)c(Cc3ccccc3)c2C1=O | binding, competition with immobilised ligand | 0.1 µM | 83 |
| O=C(Nc1c[nH]nc1C(=O)NC1CCNCC1)c1cc(F)cc(F)c1 | binding, competition with immobilised ligand | 1 µM | 100 |
| COc1ccnn2ncc(-c3ccnc(N(C)C)n3)c12 | binding | 1 µM | 100 |
| COc1cnc(Nc2cccc(S(N)(=O)=O)c2)nc1N1CCN(c2ccccc2)C(=O)C1 | binding, competition with immobilised ligand | 1 µM | 100 |
| CNC(=O)c1ccc(Nc2ncc(C(F)(F)F)c(NCc3nccnc3N(C)S(C)(=O)=O)n2)cc1 | cell-free assay, competition with immobilised ligand | 0.1 µM | 100 |
| Cc1cnn2ncc(-c3ccnc(N(C)C)n3)c2c1 | binding | 1 µM | 71 |
| CO[C@@H](C)c1c(Nc2ccc([C@@H](N(C)C(=O)C3CCS(=O)(=O)CC3)C(F)(F)F)cc2)cnc2cc(Cl)nn12 | cell-free assay, competition with immobilised ligand | 1 µM | 100 |
| N[C@H]1CCN(c2nccc(-c3cnn4ncccc34)n2)C1 | binding | 1 µM | 82 |
| Cc1nc(N2CC[C@@H](O)C2)ncc1-c1cc(C(F)(F)F)cc2[nH]ncc12 | cell-free assay, competition with immobilised ligand | 1 µM | 100 |
| O=C(c1ccc(Nc2ncc(Cl)c(-c3ccc(Cl)s3)n2)cc1)N1CCC(N2CCCC2)CC1 | binding, competition with immobilised ligand | 1 µM | 43 |
| CNC(=O)Nc1ccc2c(c1)[C@@]1(CC2)OC(=O)N(CC(=O)N(Cc2ccc(F)cc2)[C@@H](C)C(F)(F)F)C1=O | cell-free assay, competition with immobilised ligand | 1 µM | 100 |
| CN(c1nccc(-c2cnn3ncccc23)n1)C1CC1 | binding | 1 µM | 100 |
| NS(=O)(=O)c1cc(NC(=O)Cc2ccccc2)ccc1Oc1cccc(Cl)c1 | cell-free assay, competition with immobilised ligand | 1 µM | 97 |
| Cc1cnc(Nc2ccc(C(=O)N3CCC(N4CCCC4)CC3)cc2)nc1-c1cc2ccccc2s1 | binding, competition with immobilised ligand | 1 µM | 83 |
